Measurements taken from ChEMBL document CHEMBL1811814, “Synthesis and evaluation of indole, pyrazole, chromone and pyrimidine based conjugates for tumor growth inhibitory activities--development of highly efficacious cytotoxic agents” (Eur J Med Chem, 2010).

Experiments:
Format in all cases: functional
[1] = system: COLO 205; assay: Growth inhibition of human COLO205 cells assessed tumor cell growth at 10^-5 M; set-up: scale not given: the % may be the effect or the level left
Summary of the method: (§1)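 NCI 60-human-tumor-cell-line panel screen. Each compound was tested at a single concentration of 10^-5 M, and percent growth of tumor cells was recorded for each cell line. Growth inhibition was expressed from these percent-growth values.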

[2] = system: EKVX; assay: Growth inhibition of human EKVX cells
[3] = system: SN12C; assay: Growth inhibition of human SN12C cells
[4] = system: HCC 2998; assay: Growth inhibition of human HCC2998 cells
[5] = system: NCI/ADR-RES; assay: Growth inhibition of human NCI/ADR-RES cells
[6] = system: OVCAR-8; assay: Growth inhibition of human OVCAR8 cells
[7] = system: ACHN; assay: Growth inhibition of human ACHN cells
[8] = system: NCI/ADR-RES; assay: Growth inhibition of human NCI/ADR-RES cells assessed tumor cell growth at 10^-5 M; set-up: scale not given: the % may be the effect or the level left; summary of the method: as §1
[9] = system: HOP-92; assay: Growth inhibition of human HOP92 cells assessed tumor cell growth at 10^-5 M; set-up: scale not given: the % may be the effect or the level left; summary of the method: as §1
[10] = system: SK-OV-3; assay: Growth inhibition of human SKOV3 cells
[11] = system: A549; assay: Growth inhibition of human A549 cells assessed tumor cell growth at 10^-5 M; set-up: scale not given: the % may be the effect or the level left; summary of the method: as §1
[12] = system: OVCAR-3; assay: Growth inhibition of human OVCAR3 cells assessed tumor cell growth at 10^-5 M; set-up: scale not given: the % may be the effect or the level left; summary of the method: as §1
[13] = system: MDA-MB-231; assay: Growth inhibition of human MDA-MB-231 cells assessed tumor cell growth at 10^-5 M; set-up: scale not given: the % may be the effect or the level left; summary of the method: as §1
[14] = system: SNB-75; assay: Growth inhibition of human SNB75 cells
[15] = system: T47D; assay: Growth inhibition of human T47D cells assessed tumor cell growth at 10^-5 M; set-up: scale not given: the % may be the effect or the level left
Summary of the method: (§2)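 Single-dose screen at 10^-5 M across the 60 human tumor cell line panel, run to NCI standards. The value is the percent growth of each cell line in the presence of compound. Compounds active at this dose moved on to five-concentration testing (10^-4 to 10^-8 M).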

[16] = system: NCI-H522; assay: Growth inhibition of human NCI-H522 cells assessed tumor cell growth at 10^-5 M; set-up: scale not given: the % may be the effect or the level left; summary of the method: as §1
[17] = system: SW-620; assay: Growth inhibition of human SW620 cells assessed tumor cell growth at 10^-5 M; set-up: scale not given: the % may be the effect or the level left; summary of the method: as §2
[18] = system: NCI-H460; assay: Growth inhibition of human NCI-H460 cells assessed tumor cell growth at 10^-5 M; set-up: scale not given: the % may be the effect or the level left; summary of the method: as §1
[19] = system: SK-MEL-2; assay: Growth inhibition of human SK-MEL-2 cells
[20] = system: ACHN; assay: Growth inhibition of human ACHN cells assessed tumor cell growth at 10^-5 M; set-up: scale not given: the % may be the effect or the level left; summary of the method: as §1
[21] = system: U-251; assay: Growth inhibition of human U251 cells
[22] = system: BT-549; assay: Growth inhibition of human BT549 cells
[23] = system: PC-3; assay: Growth inhibition of human PC3 cells
[24] = system: SF-295; assay: Growth inhibition of human SF295 cells
[25] = system: OVCAR-8; assay: Growth inhibition of human OVCAR8 cells assessed tumor cell growth at 10^-5 M; set-up: scale not given: the % may be the effect or the level left; summary of the method: as §1
[26] = system: TK-10; assay: Growth inhibition of human TK10 cells
[27] = Growth inhibition of human Hs 578T cells assessed tumor cell growth at 10^-5 M; set-up: scale not given: the % may be the effect or the level left; summary of the method: as §1
[28] = system: OVCAR-4; assay: Growth inhibition of human OVCAR4 cells
[29] = system: M14; assay: Growth inhibition of human M14 cells
[30] = system: KM12; assay: Growth inhibition of human KM12 cells
[31] = system: SR; assay: Growth inhibition of human SR cells
[32] = system: A498; assay: Growth inhibition of human A498 cells assessed tumor cell growth at 10^-5 M; set-up: scale not given: the % may be the effect or the level left; summary of the method: as §1
[33] = system: K562; assay: Growth inhibition of human K562 cells assessed tumor cell growth at 10^-5 M; set-up: scale not given: the % may be the effect or the level left; summary of the method: as §1
[34] = system: SN12C; assay: Growth inhibition of human SN12C cells assessed tumor cell growth at 10^-5 M; set-up: scale not given: the % may be the effect or the level left; summary of the method: as §1
[35] = system: OVCAR-4; assay: Growth inhibition of human OVCAR4 cells assessed tumor cell growth at 10^-5 M; set-up: scale not given: the % may be the effect or the level left; summary of the method: as §1
[36] = system: HCT-116; assay: Growth inhibition of human HCT116 cells assessed tumor cell growth at 10^-5 M; set-up: scale not given: the % may be the effect or the level left; summary of the method: as §1
[37] = system: SK-MEL-5; assay: Growth inhibition of human SK-MEL-5 cells assessed tumor cell growth at 10^-5 M; set-up: scale not given: the % may be the effect or the level left; summary of the method: as §1
[38] = system: UACC-62; assay: Growth inhibition of human UACC62 cells assessed tumor cell growth at 10^-5 M; set-up: scale not given: the % may be the effect or the level left; summary of the method: as §2
[39] = system: NCI-H322M; assay: Growth inhibition of human NCI-H322M cells
[40] = system: OVCAR-5; assay: Growth inhibition of human OVCAR5 cells
[41] = system: SK-MEL-5; assay: Growth inhibition of human SK-MEL-5 cells
[42] = system: MDA-MB-468; assay: Growth inhibition of human MDA-MB-468 cells
[43] = system: HCT-15; assay: Growth inhibition of human HCT15 cells assessed tumor cell growth at 10^-5 M; set-up: scale not given: the % may be the effect or the level left; summary of the method: as §1
[44] = system: HCT-116; assay: Growth inhibition of human HCT116 cells
[45] = system: NCI-H23; assay: Growth inhibition of human NCI-H23 cells assessed tumor cell growth at 10^-5 M; set-up: scale not given: the % may be the effect or the level left; summary of the method: as §1
[46] = system: HOP-62; assay: Growth inhibition of human HOP62 cells
[47] = system: M14; assay: Growth inhibition of human M14 cells assessed tumor cell growth at 10^-5 M; set-up: scale not given: the % may be the effect or the level left; summary of the method: as §1
[48] = system: CCRF-CEM; assay: Growth inhibition of human CCRF-CEM cells
[49] = system: SK-MEL-2; assay: Growth inhibition of human SK-MEL-2 cells assessed tumor cell growth at 10^-5 M; set-up: scale not given: the % may be the effect or the level left; summary of the method: as §1
[50] = system: NCI-H322M; assay: Growth inhibition of human NCI-H322M cells assessed tumor cell growth at 10^-5 M; set-up: scale not given: the % may be the effect or the level left; summary of the method: as §1
[51] = system: LOX IMVI; assay: Growth inhibition of human LOXIMVI cells
[52] = system: 786-0; assay: Growth inhibition of human 786-0 cells assessed tumor cell growth at 10^-5 M; set-up: scale not given: the % may be the effect or the level left; summary of the method: as §1
[53] = system: EKVX; assay: Growth inhibition of human EKVX cells assessed tumor cell growth at 10^-5 M; set-up: scale not given: the % may be the effect or the level left; summary of the method: as §1
[54] = system: UO-31; assay: Growth inhibition of human UO31 cells assessed tumor cell growth at 10^-5 M; set-up: scale not given: the % may be the effect or the level left; summary of the method: as §2
[55] = system: NCI-H226; assay: Growth inhibition of human NCI-H226 cells assessed tumor cell growth at 10^-5 M; set-up: scale not given: the % may be the effect or the level left; summary of the method: as §1
[56] = read-out: LC50 (the source's name)

For `CC1=NN(c2cccc(Cl)c2)C(=O)/C1=C\C=C\c1ccccc1`, the Activity [1] was 11.57%, the GI50 [2] was 3 µM and the CC50 [2, 56] was greater than 100 µM. It also gave a GI50 [3] of 2.4 µM, a CC50 [3, 56] greater than 100 µM and a GI50 [4] of 1.9 µM. It also gave a CC50 [4, 56] of 6.3 µM, a GI50 [5] of 3.3 µM and a CC50 [5, 56] greater than 100 µM. For the same compound, the GI50 [6] was 2.6 µM, the CC50 [6, 56] was greater than 100 µM and the GI50 [7] was 1.7 µM. For the same compound, the CC50 [7, 56] was 6.1 µM, the Activity [8] was -17.49% and the Activity [9] was 101.34%. The GI50 [10] was 3.2 µM, the CC50 [10, 56] was greater than 100 µM and the Activity [11] was 94.48%. The Activity [12] was 103.59%, the Activity [13] was 13.67% and the GI50 [14] was 7 µM. It also gave a CC50 [14, 56] greater than 100 µM, an Activity [15] of 41.86% and an Activity [16] of 34.37%. The Activity [17] was 1.26%, the Activity [18] was 100.76% and the GI50 [19] was 3.8 µM. It also gave a CC50 [19, 56] greater than 100 µM, an Activity [20] of -51.29% and a GI50 [21] of 1.7 µM. The CC50 [21, 56] was 23.9 µM, the GI50 [22] was 1.6 µM and the CC50 [22, 56] was 6.1 µM. The GI50 [23] was 2.9 µM, the CC50 [23, 56] was greater than 100 µM and the GI50 [24] was 3.1 µM. The CC50 [24, 56] was greater than 100 µM, the Activity [25] was 0.37% and the GI50 [26] was 3.1 µM. It also gave a CC50 [26, 56] greater than 100 µM, an Activity [27] of 132.74% and a GI50 [28] of 3.3 µM. The CC50 [28, 56] was greater than 100 µM, the GI50 [29] was 1.6 µM and the CC50 [29, 56] was 7.5 µM. For the same compound, the GI50 [30] was 1.6 µM, the CC50 [30, 56] was 5.8 µM and the GI50 [31] was 2.3 µM. The CC50 [31, 56] was greater than 100 µM, the Activity [32] was 109.76% and the Activity [33] was 76.92%. For the same compound, the Activity [34] was 0.41%, the Activity [35] was -20.79% and the Activity [36] was -89.22%. It also gave an Activity [37] of 5.05%, an Activity [38] of 28.21% and a GI50 [39] of 28.1 µM. For the same compound, the CC50 [39, 56] was greater than 100 µM, the GI50 [40] was 2.8 µM and the CC50 [40, 56] was greater than 100 µM. The GI50 [41] was 2.2 µM, the CC50 [41, 56] was 20.8 µM and the GI50 [42] was 1.6 µM. For the same compound, the CC50 [42, 56] was 39.8 µM, the Activity [43] was 5% and the GI50 [44] was 1.5 µM. For the same compound, the CC50 [44, 56] was 6.1 µM, the Activity [45] was 26.27% and the GI50 [46] was 3.1 µM. It also gave a CC50 [46, 56] of 57.5 µM, an Activity [47] of 14.42% and a GI50 [48] of 3.1 µM. It also gave a CC50 [48, 56] greater than 100 µM, an Activity [49] of 74.62% and an Activity [50] of 111.8%. It also gave a GI50 [51] of 1.4 µM, a CC50 [51, 56] of 6.7 µM and an Activity [52] of 35.48%. It also gave an Activity [53] of 87.07%, an Activity [54] of 69.7% and an Activity [55] of 3.87%.
